Assay results published in ChEMBL document CHEMBL4602721, “Discovery of Potent Inhibitors against P-Glycoprotein-Mediated Multidrug Resistance Aided by Late-Stage Functionalization of a 2-(4-(Pyridin-2-yl)phenoxy)pyridine Analogue” (J Med Chem, 2020).

Tests used:
[1] = molecular target: T1, ATP-dependent translocase ABCB1 (Homo sapiens, UniProt P08183); test: Reversal of Pgp-mediated DOX resistance in human SW620/AD300 cells assessed as potentiation of DOX-induced cytotoxicity by measuring change in DOX IC50 at 1 uM incubated for 48 hrs by SRB assay relative to DOX alone; format: cell-based; conditions: sw620/ad300, 48 h
[2] = molecular target: T1, ATP-dependent translocase ABCB1; test: Reversal of Pgp-mediated DOX resistance in human SW620/AD300 cells assessed as potentiation of DOX-induced cytotoxicity by measuring inhibition of cell proliferation at 1 uM incubated for 48 hrs by SRB assay (reference value: 5.3 +/- 3 %); format: cell-based
[3] = Cytotoxicity against human SW620/AD300 cells assessed as cell growth inhibition at 10 uM incubated for 48 hrs by SRB assay relative to control; format: cell-based; conditions: read-out: GI
[4] = system: K562/A02; test: Potentiation of DOX-induced anti tumor activity against human K562/A02 cells xenografted in BALB/c mouse assessed as tumor size at 3 mg/kg, iv administered every 2 days for 14 days measured during compound dosing by caliper method (reference value: 610 mm3); format: functional
Outline: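 Mice bearing subcutaneous ABCB1-overexpressing K562/A02 xenografts treated with DOX alone, modulator alone, or combinations (verapamil as comparator) for 14 days; tumor volume measured every two days.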

T1 sequence (P08183 whole entry): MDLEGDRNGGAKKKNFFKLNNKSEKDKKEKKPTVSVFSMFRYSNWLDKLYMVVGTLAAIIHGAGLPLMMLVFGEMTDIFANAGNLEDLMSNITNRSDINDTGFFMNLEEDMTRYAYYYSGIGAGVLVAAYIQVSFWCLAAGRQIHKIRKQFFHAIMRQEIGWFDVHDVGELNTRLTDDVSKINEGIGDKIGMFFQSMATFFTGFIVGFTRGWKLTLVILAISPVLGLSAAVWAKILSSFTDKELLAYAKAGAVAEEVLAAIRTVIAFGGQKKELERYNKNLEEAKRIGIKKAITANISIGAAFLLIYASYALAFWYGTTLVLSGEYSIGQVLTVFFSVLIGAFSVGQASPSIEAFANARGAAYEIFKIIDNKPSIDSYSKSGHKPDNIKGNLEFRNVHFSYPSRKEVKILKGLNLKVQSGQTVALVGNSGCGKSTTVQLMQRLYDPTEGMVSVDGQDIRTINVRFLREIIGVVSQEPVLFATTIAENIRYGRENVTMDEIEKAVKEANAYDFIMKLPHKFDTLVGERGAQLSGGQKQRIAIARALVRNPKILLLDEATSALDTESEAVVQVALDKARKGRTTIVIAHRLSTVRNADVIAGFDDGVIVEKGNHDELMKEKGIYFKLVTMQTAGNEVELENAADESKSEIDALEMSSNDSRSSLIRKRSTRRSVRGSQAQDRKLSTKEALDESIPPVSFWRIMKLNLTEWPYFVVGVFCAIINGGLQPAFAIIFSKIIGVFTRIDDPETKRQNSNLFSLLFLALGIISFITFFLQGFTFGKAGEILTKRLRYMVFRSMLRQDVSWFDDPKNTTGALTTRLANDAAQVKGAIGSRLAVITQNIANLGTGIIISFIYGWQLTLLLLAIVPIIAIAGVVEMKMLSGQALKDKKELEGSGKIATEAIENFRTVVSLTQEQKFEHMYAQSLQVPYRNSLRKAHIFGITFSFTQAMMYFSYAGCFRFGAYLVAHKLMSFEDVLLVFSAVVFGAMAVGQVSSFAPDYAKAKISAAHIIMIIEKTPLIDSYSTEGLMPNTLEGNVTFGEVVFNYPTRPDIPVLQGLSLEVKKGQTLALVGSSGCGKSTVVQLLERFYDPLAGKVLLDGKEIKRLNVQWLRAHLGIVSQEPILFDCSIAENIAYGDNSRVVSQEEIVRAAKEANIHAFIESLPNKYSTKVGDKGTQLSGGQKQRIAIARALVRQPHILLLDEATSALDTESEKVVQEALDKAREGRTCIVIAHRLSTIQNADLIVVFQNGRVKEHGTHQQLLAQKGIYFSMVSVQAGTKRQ

| SMILES | fold change (FC) [1] | inhibition at 1 µM [2] | inhibition at 48 h, 10 µM [3] | Activity [4] |
| --- | --- | --- | --- | --- |
| COc1cc2c(cc1OC)CN(CCc1ccc(NC(=O)/C=C/c3ccc(Oc4cc(O)c(-c5ccccn5)c(O)c4)nc3)cc1)CC2 | 42.81 | 56.3% | – | – |
| Cn1c(-c2ccccc2)c(/C=C/C(=O)Nc2nc3ccccc3s2)c2cccnc21 | – | 44.7% | – | – |
| COc1cc2c(cc1OC)CN(C(=O)/C=C/c1c(-c3ccccc3)n(C)c3ncccc13)CC2 | – | 40% | – | – |
| COc1cc2c(cc1OC)CN(C(=O)/C=C/c1c(-c3ccccc3)nc3ccccn13)CC2 | – | 37.5% | – | – |
| COc1cc2c(cc1OC)CN(CCc1ccc(NC(=O)/C=C/c3ccc(Oc4c(I)cc(-c5ccccn5)cc4I)nc3)cc1)CC2 | 28.3 | 53.2% | – | – |
| COc1cc2c(cc1OC)CN(CCc1ccc(NC(=O)/C=C/c3ccc(Oc4ccc(-c5cccnc5)cc4)nc3)cc1)CC2 | 85.62 | 62.6% | 13.9% | – |
| COc1ccc(CN2CC(c3c(-c4ccccc4)n(C)c4ncccc34)=CC2=O)cc1OC | – | 20.7% | – | – |
| COc1cc2c(cc1OC)CN(C(=O)/C=C(\C)c1c(-c3ccccc3)n(C)c3ncccc13)CC2 | – | 44% | – | – |
| COc1cc2c(cc1OC)CN(CCc1ccc(NC(=O)/C=C/c3ccc(Oc4ccc(-c5ccccn5)c(F)c4)nc3)cc1)CC2 | – | 49.8% | – | – |
| COc1cc2c(cc1OC)CN(CCc1ccc(NC(=O)/C=C/c3ccc(Oc4ccc(-c5ccccn5)cc4)nc3)cc1)CC2 | – | 41.8% | – | – |
| COc1cc2c(cc1OC)CN(C(=O)/C=C/c1ccc(Oc3ccc(-c4ccccn4)cc3)nc1)CC2 | – | 26.7% | – | – |
| COc1cc2c(cc1OC)CN(CCc1ccc(NC(=O)c3ccc(Oc4ccc(-c5ccccn5)cc4)nc3)cc1)CC2 | – | 36.1% | – | – |
| COc1cc2c(cc1OC)CN(CCc1ccc(NC(=O)/C=C/c3ccc(Oc4ccc(-c5ccccn5)cc4I)nc3)cc1)CC2 | 43.93 | 59.2% | – | – |
| COc1cc2c(cc1OC)CN(C(=O)/C(F)=C/c1c(-c3ccccc3)n(C)c3ncccc13)CC2 | – | 12.2% | – | – |
| COc1cc2c(cc1OC)CN(C(=O)/C=C/c1c3n(c4ccccc14)C(c1cccs1)Oc1ccccc1-3)CC2 (stereo not given) | – | 44.3% | – | – |
| COc1cc2c(cc1OC)CN(C(=O)/C=C/c1c3n(c4ncccc14)Cc1ccccc1-3)CC2 | – | 22.9% | – | – |
| COc1ccc(CCN(C)CCCC(C#N)(c2ccc(OC)c(OC)c2)C(C)C)cc1OC (stereo not given) | – | 26.1% | – | 508 mm3 |
| COc1ccc(C(=O)NN2CC(c3c(-c4ccccc4)n(C)c4ncccc34)=CC2=O)cc1OC | – | 14% | – | – |
| Cn1c(-c2ccccc2)c(/C=C/C(=O)NN2Cc3ccccc3C2=O)c2cccnc21 | – | 18.5% | – | – |
| COc1ccc2c(C)c(CC(=O)Nc3ccc(CCN4CCc5cc(OC)c(OC)cc5C4)cc3)c(=O)oc2c1 | 16.95 | 50.5% | – | – |
| COc1cc2c(cc1OC)CN(C(=O)/C=C(/c1c(-c3ccccc3)n(C)c3ncccc13)C(F)(F)F)CC2 | – | 32.5% | – | – |
| COc1cc2c(cc1OC)CN(CCc1ccc(NC(=O)C3CC3c3ccc(Oc4ccc(-c5ccccn5)cc4)nc3)cc1)CC2 (stereo not given) | 43.93 | 59% | – | – |
| [2H]c1c([2H])c(-c2ccccn2)c([2H])c([2H])c1Oc1ccc(/C=C/C(=O)Nc2ccc(CCN3CCc4cc(OC)c(OC)cc4C3)cc2)cn1 | – | 49.5% | – | – |

| SMILES | fold change (FC) [1] | inhibition at 1 µM [2] | inhibition at 48 h, 10 µM [3] | Activity [4] |
| --- | --- | --- | --- | --- |
| COc1cc2c(cc1OC)CN(CCc1ccc(NC(=O)/C=C/c3ccc(Oc4ccc(-c5ccccn5)cc4C)nc3)cc1)CC2 | 45.12 | 55.1% | – | – |
| COc1cc2c(cc1OC)CN(CCc1ccc(NC(=O)/C=C/c3c(-c4ccccc4)n(C)c4ncccc34)cc1)CC2 | 40.72 | 63% | – | – |
| COc1cc2c(cc1OC)CN(CCc1ccc(NC(=O)/C=C/c3ccc(Oc4ccc(-c5ccccn5)c(O)c4)nc3)cc1)CC2 | 40.72 | 56.4% | – | – |
| COc1cc2c(cc1OC)CN(C(=O)/C=C/c1c3n(c4ccccc14)C(C1CCCCC1)Oc1ccccc1-3)CC2 (stereo not given) | – | 40.1% | – | – |
| Cn1c(-c2ccccc2)c(/C=C/C(=O)NN2C(=O)c3ccccc3C2=O)c2cccnc21 | – | 18.9% | – | – |
| COc1cc2c(cc1OC)CN(CCc1ccc(NC(=O)/C=C/c3cc(-c4ccccn4)cc(C)c3Oc3ccccn3)cc1)CC2 | 60.71 | 64% | 17% | – |
| COc1cc2c(cc1OC)CN(S(=O)(=O)/C=C/c1c(-c3ccccc3)n(C)c3ccccc13)CC2 | – | 25.4% | – | – |
| COc1ccc(-c2nnc(/C=C/c3c(-c4ccccc4)n(C)c4ncccc34)o2)cc1OC | – | 15.1% | – | – |
| COc1cc2c(cc1OC)CN(C(=O)/C=C/c1nc(-c3ccccn3)n(C)c1-c1ccccc1)CC2 | – | 28.2% | – | – |
| COc1ccc(C(=O)NNC(=O)/C=C/c2c(-c3ccccc3)n(C)c3ncccc23)cc1OC | – | 10.9% | – | – |
| COc1cc2c(cc1OC)CN(CCc1ccc(NC(=O)C(O)c3c(-c4ccccc4)n(C)c4ccccc34)cc1)CC2 (stereo not given) | 30.35 | 55.3% | – | – |
| COc1cc2c(cc1OC)CN(S(=O)(=O)/C=C/c1c(-c3ccccc3)n(C)c3ncccc13)CC2 | – | 37.9% | – | – |
| COc1cc2c(cc1OC)CN(C(=O)/C=C/c1c3n(c4ncccc14)CCc1ccccc1-3)CC2 | – | 45.4% | – | – |
| COc1cc2c(cc1OC)CN(CCc1ccc(NC(=O)/C=C/c3ccc(Oc4ccc(-c5ccccn5)c(C)c4)nc3)cc1)CC2 | 68.14 | 58.2% | 17.1% | – |
| COc1cc2c(cc1OC)CN(C(=O)CCc1c(-c3ccccc3)n(C)c3ncccc13)CC2 | – | 17.7% | – | – |
| COc1ccc(NC(=O)NC(=O)/C=C/c2c(-c3ccccc3)n(C)c3ncccc23)cc1OC | – | 23.3% | – | – |
| COc1cc2c(cc1OC)CN(CCc1ccc(NC(=O)/C=C/c3cccc(Oc4ccc(-c5ccccn5)cc4)n3)cc1)CC2 | 33.73 | 60.2% | – | – |
| COc1cc2c(cc1OC)CN(C(=O)/C=C/c1c3n(c4ccccc14)C(c1ccccc1)Oc1ccccc1-3)CC2 (stereo not given) | – | 41.4% | – | – |
| COc1cc2c(cc1OC)CN(CCc1ccc(NC(=O)/C=C/c3ccc(Oc4ccc(-c5ccccn5)cc4Br)nc3)cc1)CC2 | 47.7 | 60.1% | – | – |
| COc1cc2c(cc1OC)CN(CCc1ccc(NC(=O)/C=C/c3ccc(Oc4ccc(-c5ccccn5)c(C#N)c4)nc3)cc1)CC2 | 54.74 | 58.3% | 13.9% | – |
| COc1cc2c(cc1OC)CN(CCc1ccc(NC(=O)C(c3c(-c4ccccc4)n(C)c4ccccc34)N3CCOCC3)cc1)CC2 (stereo not given) | 60.71 | 61.7% | 42% | – |
| COc1cc2c(cc1OC)CN(CCc1ccc(NC(=O)/C=C/c3c(-c4ccccc4)oc4ccccc4c3=O)cc1)CC2 | 24.55 | 55.2% | – | – |
| COc1cc2c(cc1OC)CN(CCc1ccc(NC(=O)/C=C/c3ccc(Oc4cccc(-c5ccccn5)c4)nc3)cc1)CC2 | 44.52 | 56.5% | – | – |
